# Reference: ChEMBL document CHEMBL1131166, “Bisphenols that stimulate cells to release alkali metal cations: a structure-activity study” (1998)
# Legend:
# Type in all cases: functional, Cercopithecidae
# [1] = tested on: COS-7; assay: (§1) Fraction of total radioactivity [86Rb] remaining with the compound at a concentration of 10 uM in COS-7 cells
# Outline: (§2)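 COS-7 cells grown in DMEM + 10% FCS to 85–98% confluence, loaded ~4 μCi 86RbCl in BSS (HEPES, pH 7.2) 90 min at 37 °C, washed thrice ice-cold BSS, reincubated 37 °C with medium replaced every 10 min; compound (DMSO stock diluted ≥5000-fold in BSS) present 40 min from 20 min. Cell-retained 86Rb at 60 min as fraction of initial total (cells + media); mean ± SD, three experiments.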
# [2] = tested on: COS-7; assay: Fraction of total radioactivity [86Rb] remaining with the compound at a concentration of 0 uM in COS-7 cells; outline: as §2
# [3] = tested on: COS-7; assay: Fraction of total radioactivity [86Rb] remaining with the compound at a concentration of 0.01 uM in COS-7 cells; outline: as §2
# [4] = tested on: COS-7; assay: Fraction of total radioactivity [86Rb] remaining with the compound at a concentration of 0.1 uM in COS-7 cells and value; outline: as §2
# [5] = tested on: COS-7; assay: Fraction of total radioactivity [86Rb] remaining with the compound at a concentration of 1 uM in COS-7 cells; outline: as §2
# [6] = tested on: COS-7; assay: as §1; remark: listed apart in the source
# Outline: (§3)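 COS-7 cells grown in DMEM with 10% FCS at 37 °C under 5% CO2 until 85–98% confluent. Loaded with about 4 μCi ⁸⁶RbCl in HEPES BSS (pH 7.2) for 90 min at 37 °C, then washed in ice-cold BSS. Reincubated at 37 °C with medium changed every 10 min; compound in BSS (DMSO ≥5000-fold diluted) given for the last 40 min. Read-out is the cell-retained fraction of total ⁸⁶Rb at 60 min by scintillation counting, mean ± SD of three experiments.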
# [7] = tested on: COS-7; assay: Fraction of total radioactivity [86Rb] remaining with the compound at a concentration of 0.1 uM in COS-7 cells; outline: as §3
compound,measurement,setting,value
Oc1ccc(Cc2ccc(O)cc2)cc1,Fraction of accumulated 86Rb remaining.,[1],0.581
Oc1ccc2ccccc2c1-c1c(O)ccc2ccccc12,Fraction of accumulated 86Rb remaining.,[1],0.565
OCCOc1ccc(C2(c3ccc(OCCO)cc3)c3ccccc3-c3ccccc32)cc1,Fraction of accumulated 86Rb remaining.,[1],0.486
Nc1ccc(C2(c3ccc(N)cc3)c3ccccc3-c3ccccc32)cc1,Fraction of accumulated 86Rb remaining.,[1],0.419
Oc1ccc(C2(c3ccc(O)cc3)c3ccccc3-c3ccccc32)cc1,Fraction of accumulated 86Rb remaining.,[2],0.556
same,Fraction of accumulated 86Rb remaining.,[3],0.532
same,Fraction of accumulated 86Rb remaining.,[4],0.147
same,Fraction of accumulated 86Rb remaining.,[5],0.006
same,Fraction of accumulated 86Rb remaining.,[1],0.003
Oc1ccc(-c2ccc(O)cc2)cc1,Fraction of accumulated 86Rb remaining.,[6],0.604
O=C1OC(c2ccc(O)cc2)(c2ccc(O)cc2)c2ccccc21 [PHENOLPHTHALEIN],Fraction of accumulated 86Rb remaining.,[2],0.503
same,Fraction of accumulated 86Rb remaining.,[3],0.461
same,Fraction of accumulated 86Rb remaining.,[5],0.234
same,Fraction of accumulated 86Rb remaining.,[7],0.472
same,Fraction of accumulated 86Rb remaining.,[1],0.091
